# High-throughput results (PubChem)
# Shown are actives, neighbours in structure and some others; about 2.3% of the full set was active somewhere.
# Autophagy HCS = alters autophagy in cells | calls only at 10 µM (by protocol) | AID 463193 | 0.98% of 190,000 active | MEF GFP-LC3 puncta imaging; test concentration mostly 10 µM;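 active means percentage of spot-positive cells more than 3 SD above its plate mean, without a fluorescence outlier flag or 80% toxicity; inconclusive means no clear call, values can overlap the other calls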
# b-catenin transl = modulators of beta-catenin nuclear translocation. 0.3% of 190,000 active. nuclear translocation activity, % at 5 µM. HeLa beta-catenin nuclear translocation, immunofluorescence imaging. AID 1665;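 active means nuclear translocation activity above 50% at 5 µM, with a well cell count of 50 or more; inconclusive means wells under 50 cells across six images, flagged as toxic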;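 further: per-cell ratio of nuclear to cytoplasmic median beta-catenin stain intensity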
#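 Test system: human HeLa cell line; Doses: 5 µM primary, 0.02–20 µM confirmation; Incubation: 24 h compound exposure, 37°C; Detection: beta-catenin immunofluorescence imaging with DAPI; Read-out: beta-catenin nuclear/cytoplasmic ratio, % activation.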
# Dynein cargo inh = dynein cargo transport inhibition. 3617.4 mouse cells, GR-EGFP nuclear translocation imaging; test concentration mostly 20 µM; stimulated with dexamethasone, 1 µM; active compounds read low. z-score, hits read low. 0.47% of 220,000 active. AID 1381;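 active means plate z-score of nuclear minus cytoplasmic receptor signal below a set negative limit, without overly bright fluorescence or cell loss, cut at about -3.5 in these data, passing the limit was not always enough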;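 further: z-score of nuclear minus cytoplasmic ring GR-EGFP intensity difference per well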
#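 Buffer or medium: tetracycline-free induction medium containing charcoal-stripped FBS / Reagent: dexamethasone agonist, 1.0 µM final, for 30 min / Technique: automated 10x imaging of fixed Hoechst-stained cells / Times: induction 48 h, compound 1 h, agonist 30 min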
# Insulin prom up = MIN6 insulin promoter up-regulation; 0.3% of 190,000 active; z-score at 5 µM; AID 1625; MIN6 insulin promoter-GFP reporter, high-content imaging; active compounds read high;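 active means z-score above 3 at 5 µM with at least 500 cells counted in the well; inconclusive means wells under 500 cells, flagged as cytotoxic or low count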
# MT stabilizer = stabilizes microtubules in HeLa cells | HeLa tubulin immunostaining HCS, 24 h; share of cells brighter than vehicle mean+2SD | % tubulin-high responders, % at 10 µM | 0.83% of 200,000 active;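 active means plate Z-score above 3 for both tubulin-high and condensed-nucleus cell shares, with cell loss under 80%, at 10 µM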;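 further: anti alpha tubulin signal scored within the nucleus-defined area of each cell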
# Hits are given with their value; – = inactive; ? = inconclusive; · = no result shown; + = active, no number.
SMILES,Autophagy HCS,b-catenin transl,Dynein cargo inh,Insulin prom up,MT stabilizer
COc1ccc(/C=C(\C#N)c2nc3ccc(C)cc3[nH]2)cc1Oc1ccc(C(F)(F)F)cc1[N+](=O)[O-],+,–,–,–,–
COc1ccc(OC)c(CN2C(=O)c3ccccc3C2C(=O)NCc2cccnc2)c1 (centres undefined),–,–,–,–,–
O=C(CCc1ccccn1)N1CCCC(CNS(=O)(=O)c2cccs2)C1 (centres undefined),–,–,–,–,–
OCCNCC(O)Cn1c2ccccc2c2ccccc21 (centres undefined),+,–,–,–,–
Cc1nn(-c2ccccc2C(=O)O)c(=O)c2ccccc12,–,–,–,–,–
COc1cccc(C2=CC(c3cccc(OC)c3OC)n3nnnc3N2)c1 (centres undefined),–,–,–,–,22.6
C=CCNC(=O)C(=O)NCCOc1ccccc1Cl,–,–,–,–,23
Cc1onc(-c2ccccc2)c1C(=O)Nc1sc2c(c1C#N)CCC(C)C2 (centres undefined),–,–,–,–,27.2
S=C(Nc1ccccc1Cl)NC1CCCCCC1,–,–,–,–,–
CC(=O)c1cccc(Nc2cc(C)nc3c(C)cc(C)cc23)c1,–,–,–,–,–
CCN1CCN(c2ncc3c(n2)CC(c2cc(OC)c(OC)c(OC)c2)CC3=O)CC1 (centres undefined),–,140.9,–,–,32.5
C=CCc1ccc(OCCOCCNCCCC)c(OC)c1,+,–,–,–,–
Cc1noc(C)c1COc1cccc(C(=O)OCC(=O)N2CC(=O)Nc3ccccc32)c1,+,–,–,–,39
Nc1c(C(=O)NC23CC4CC(CC(C4)C2)C3)sc2nc3c(c(C(F)(F)F)c12)CCC3,+,–,–,–,–
COc1ccc2nc(NC(=O)CC3Oc4ccccc4NC3=O)sc2c1 (centres undefined),·,–,–,–,·
COc1cccc(C2CC(c3c(Cl)cccc3Cl)n3nc(N)nc3N2)c1 (centres undefined),·,–,–,–,–
CN1c2ccccc2C(C)(C)C12C=Nc1c(ccc3ccccc13)O2 (centres undefined),–,–,–,–,–
Cc1cc(NC(=O)CSc2nnc(C3CC3)n2C)no1,–,·,–,–,–
O=C(c1c[nH]c(C(=O)N2CCN(c3ccccc3F)CC2)c1)c1cccc(Cl)c1Cl,–,–,–,–,23
O=C(Nc1ccc(Cl)cn1)c1ccc([N+](=O)[O-])o1,–,–,–,–,8.3
Cc1cc(C)cc(NC2=NC3(CCCCC3)N=C(N)N2)c1,–,–,–,–,47
CN(C)CCN(C(=O)/C=C/c1cccs1)c1nc2c(F)cc(F)cc2s1,–,·,–,–,21.3
Cc1cc(-c2onc(C)c2C(=O)N/N=C/c2ccccc2)no1,·,–,–,·,·
O=[N+]([O-])c1ccc(-c2ccc(/C=N/Nc3nc(N4CCCC4)nc(N4CCCC4)n3)o2)cc1,+,–,–,–,35
Cc1ccc(OCCN2C(=O)C(=O)c3cc(C)ccc32)cc1,+,–,–,·,–
SMILES,Autophagy HCS,b-catenin transl,Dynein cargo inh,Insulin prom up,MT stabilizer
Cc1nc(Sc2nnnn2C)c2c3c(sc2n1)CCC3,+,–,–,–,–
NC(=O)c1cc2ccc(O)cc2oc1=NCc1ccccc1,–,–,–,6.96,–
O=C(CSc1nc(-c2ccco2)cc(C(F)(F)F)n1)Nc1ccc2c(c1)CCC2,–,–,–,–,46.8
CC(C)CCn1c(=O)c2ccccc2n2c(CN3CCCC3)nnc12,–,–,–,–,–
CC(=O)NS(=O)(=O)c1ccc(NC(=O)CN2C(=O)C3C4C=CC(C4)C3C2=O)cc1 (centres undefined),–,–,–,–,–
COc1ccc(CN2CCN(C(=O)C3CCC(CNS(=O)(=O)c4ccc(C)cc4)CC3)CC2)c(OC)c1OC (centres undefined),+,–,–,–,–
COc1cc(CC(=O)NCc2ccc3c(c2)OCO3)cc(OC)c1OC,–,·,–,–,–
NC(=O)NC(=O)COC(=O)c1cccc(S(=O)(=O)N2CCCCCC2)c1,·,–,–,–,·
COc1ccc(-c2[nH]ncc2N=Nc2ccccc2)cc1,–,89,–,–,19
CCN1C(=O)CS/C1=N\S(=O)(=O)c1ccc(Cl)cc1,–,–,–,–,–
CC(=O)O/N=C/c1c(C)c(C=O)n2ccccc12,–,–,–,–,–
Cc1ccc(NC(=O)CSc2nnc(-c3ccco3)c(-c3ccco3)n2)cc1,–,96.8,–,–,29.2
O=c1c2ccc([N+](=O)[O-])cc2ncn1CCOc1cccc(Br)c1,+,–,–,–,–
CC(=Nc1ccc(C)cc1)c1sc2ccccc2c1O,–,–,–,–,–
COc1ccccc1N1CCN(c2cc(=O)n(Cc3ccc(F)cc3)c(=O)[nH]2)CC1,·,–,–,–,22
Cc1ccc(S(=O)(=O)/N=C(/Nc2nc(C)cc(C)n2)N2CCOCC2)cc1,–,–,–,·,–
CCCCn1c(=NC(=O)c2ccco2)c(C(=O)OCC)cc2c(=O)n3cccc(C)c3nc21,·,–,–,·,·
COc1ccc(-c2[nH]ncc2N=Nc2cc(C)cc(C)c2)cc1,–,–,–,–,16
COC(=O)C1=C(C(=O)OC)C(c2ccccc2O)c2sc(=O)[nH]c2S1 (centres undefined),–,–,–,–,–
CC(NC(=O)c1cccc(Cn2cc([N+](=O)[O-])cn2)c1)c1ccc(C(C)(C)C)cc1 (centres undefined),–,·,–,·,46.4
COc1ccc(/C=N/Nc2nc(Nc3ccccc3)nc(N3CCCC3)n2)cc1[N+](=O)[O-],+,–,–,–,–
O=C(COC(=O)Cc1ccccc1F)Nc1cccc(F)c1,–,–,–,·,–
Cc1cc(-c2nc(C)c(C(=O)NN)s2)no1,·,–,–,–,·
CN1N=C(C(C)(C)C)CSC1=Nc1ccccc1,·,–,–,–,·
CCCN1C(=O)S/C(=C\c2ccc(N3CCOCC3)cc2C)C1=O,–,–,–,–,–
SMILES,Autophagy HCS,b-catenin transl,Dynein cargo inh,Insulin prom up,MT stabilizer
CCCc1nc2oc3ccccc3c(=O)c2c(=O)n1CCCOC,·,–,–,–,·
S=C(Nc1ccc(Cl)c(Cl)c1)NC1CCN(Cc2ccccc2)CC1,+,–,·,?,–
COc1ccccc1CN(C)CC(=O)Nc1ccccc1-c1ccccc1,–,–,–,–,–
CCCCOc1ccc(-n2nc(C)cc2C)nn1,–,–,–,–,–
O=C1CC(c2ccccc2)CC(O)=C1C=NCCCN1CCOCC1 (centres undefined),–,52.9,–,·,–
CC(=Nc1ccc(C)cc1C)c1sc2ccccc2c1O,–,–,–,4,–
COc1ccccc1C1c2[nH]c3ccccc3c2CCN1Cc1ccc(NC(C)=O)s1 (centres undefined),·,–,–,–,·
O=C(/C=C/c1cccc([N+](=O)[O-])c1)NC(=S)Nc1cccc(NC(=O)c2ccccc2Cl)c1,–,–,–,–,–
COC(=O)/C(=C\c1cc(OC)c(OC)c(OC)c1)c1nc2ccccc2[nH]1,–,–,–,–,–
O=C(CSc1nnc(-c2ccccc2)c(-c2ccccc2)n1)NCc1ccco1,–,–,–,–,42.7
